From ChEMBL document CHEMBL4190230, “Structurally Diverse Diterpenoids from Isodon scoparius and Their Bioactivity” (J Nat Prod, 2017)

Tests used:
Assay type in all cases: functional, cell-based
HL-60 = assay: Antiproliferative activity against human HL60 cells after 48 hrs by MTS assay; conditions: HL-60, 48 h
How it was run: (§1)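 Cells grown in RPMI-1640 or DMEM with 10% FBS at 37 °C, 5% CO2. Seeded, 12 h at 37 °C, then 40 μM single-concentration screen, 48 h exposure, MTS read-out. Compounds reaching 50% growth inhibition retested at 0.064, 0.32, 1.6, 8 and 40 μM in triplicate; cisplatin and paclitaxel positive controls; IC50 by Reed and Muench method.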

SMMC-7721 = assay: Antiproliferative activity against human SMMC7721 cells after 48 hrs by MTS assay; conditions: SMMC-7721, 48 h; how it was run: as §1
A549 = assay: Antiproliferative activity against human A549 cells after 48 hrs by MTS assay; conditions: A549, 48 h; how it was run: as §1
MCF7 = assay: Antiproliferative activity against human MCF7 cells after 48 hrs by MTS assay; conditions: MCF7, 48 h; how it was run: as §1
SW480 = assay: Antiproliferative activity against human SW480 cells after 48 hrs by MTS assay; conditions: SW480, 48 h; how it was run: as §1
RAW264.7 = assay: Inhibition of LPS-induced NO production in mouse RAW264.7 cells after 18 hrs by Griess assay; conditions: RAW264.7, 18 h
How it was run: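 RAW264.7 macrophages seeded at 1.5 × 10^5 cells/well, given serial dilutions (top 20 μM) in triplicate, then stimulated with 1 μg/mL LPS for 18 h. Supernatant nitrite measured with Griess reagent, 5 min, absorbance 570 nm. L-NMMA positive control; parallel MTS viability check to exclude cytotoxic interference.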

SMILES	IC50 (HL-60) [µM]	IC50 (SMMC-7721) [µM]	IC50 (A549) [µM]	IC50 (MCF7) [µM]	IC50 (SW480) [µM]	IC50 (RAW264.7) [µM]
CC(=O)O[C@H]1C(=O)[C@@]2(C)[C@H]([C@H](OC(=O)c3ccccc3)[C@]3(O)C[C@H](OC(=O)[C@H](O)[C@@H](NC(=O)c4ccccc4)c4ccccc4)C(C)=C1C3(C)C)[C@]1(OC(C)=O)CO[C@@H]1C[C@@H]2O [PACLITAXEL]	< 0.008	< 0.008	< 0.008	< 0.008	< 0.008	
CNC(=N)NCCC[C@H](N)C(=O)O [TILARGININE ACETATE]						39.9
C=C1[C@@H](O)[C@@]23CC[C@@H]4[C@@](C)(CO)CCC[C@@]4(C)[C@@H]2[C@@H](O)C[C@]1(O)C3	> 40	> 40	> 40	> 40	> 40	
C=C1[C@@H](O)[C@@]23CC[C@@H]4C(C)(C)[C@H](O)CC[C@@]4(C)[C@@H]2[C@@H](O)C[C@]1(O)C3	> 40	> 40	> 40	> 40	> 40	
C=C1[C@@H](O)[C@@]23CC[C@H]4[C@@](C)(CCC[C@@]4(C)C=O)[C@@H]2[C@@H](OC(C)=O)C[C@]1(O)C3	> 40	> 40	> 40	> 40	> 40	
C[C@@]1(CO)CCC[C@@]2(C)[C@H]1C[C@@H](O)C1=CC(=O)CC[C@@]12O	> 40	> 40	> 40	> 40	> 40	
C=C1[C@@H](O)[C@@]23CC[C@@H]4[C@@](C)(CO)CCC[C@@]4(C)[C@@H]2[C@@H](OC(C)=O)C[C@]1(O)C3	> 40	> 40	> 40	> 40	> 40	

Next, values leading:

IC50 (HL-60) [µM]	IC50 (SMMC-7721) [µM]	IC50 (A549) [µM]	IC50 (MCF7) [µM]	IC50 (SW480) [µM]	IC50 (RAW264.7) [µM]	SMILES
7	4.7	19.6	11	2.5	3.1	C=C1C(=O)[C@]23C[C@@]1(O)C[C@H](OC(C)=O)[C@H]2[C@@]1(C)[C@H](C[C@H]3O)C(C)(C)CC[C@@H]1O
1	1.5	4.4	2.9	0.9	1	C=C1C(=O)[C@@]23CC[C@@H]4C(C)(C)[C@@H](O)CC[C@@]4(C)[C@@H]2[C@@H](OC(C)=O)C[C@]1(O)C3
> 40	> 40	> 40	> 40	> 40		C=C1C(=O)[C@]23C[C@@]1(O)C[C@H](OC(C)=O)[C@H]2[C@@]1(C)[C@H](C[C@H]3O)[C@](C)(CO)CC[C@@H]1O
> 40	> 40	> 40	> 40	> 40		C=C1[C@@H](O)[C@@]23CC[C@@H]4C(C)(C)[C@@H](O)CC[C@@]4(C)[C@@H]2[C@@H](OC(C)=O)C[C@]1(O)C3
> 40	> 40	> 40	> 40	> 40		C=C1[C@@H](O)[C@@]23CC[C@@H]4C(C)(C)[C@H](O)CC[C@@]4(C)[C@@H]2[C@@H](OC(C)=O)C[C@]1(O)C3
3.2	3.9	13.4	4.8	1.3	1.8	C=C1C(=O)[C@]23C[C@@]1(O)C[C@H](OC(C)=O)[C@H]2[C@@]1(C)[C@H](C[C@H]3O)[C@](C)(COC(C)=O)CC[C@@H]1O
